Measured values from ChEMBL document CHEMBL4138103, “Discovery of efficient stimulators for adult hippocampal neurogenesis based on scaffolds in dragon's blood” (Eur J Med Chem, 2017).
Active and inactive are the calls of the source. The rule behind the calls is not given here.

Tests used:
[1] = Cytotoxicity against human SH-SY5Y cells assessed as cell survival at 100 uM after 24 hrs by MTT assay relative to control; format: cell-based; conditions: read-out: Survival
How it was run: (§1)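 SH-SY5Y human neuroblastoma cells seeded at 5 × 10⁴ cells/mL, incubated 24 h at 37 °C, then exposed to compounds at final concentrations of […] for 24 h. MTT added for a further 4 h at 37 °C. Absorbance read at 570 nm and reported as percent viability. Five parallel samples per condition.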

[2] = Cytotoxicity against human SH-SY5Y cells assessed as cell survival at 1000 uM after 24 hrs by MTT assay relative to control; format: cell-based; conditions: read-out: Survival; how it was run: as §1
Rattus norvegicus [3] = experiment: In vivo neurogenic activity in Sprague-Dawley rat neural progenitor cells at 2.2 mg/kg, ip qd pretreated for 28 days followed by BrdU addition at 2 hrs interval for twice on day 29 measured after 24 hrs by BrdU incorporation assay; format: functional, organism-based
How it was run: (§2)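 Male SD rats aged 10 weeks, acclimatized 7 days (11 weeks old at start), dosed ip once daily for 28 days with compound in soybean oil containing 10% ethanol; vehicle group received 10% ethanol in oil. On day 29, BrdU in saline given twice at 100 mg/kg, 2 h apart. Rats sacrificed 24 h after the last BrdU. BrdU+ cells in SGZ-GCL counted by DAB immunostaining of 30 µm cryosections; n = 8; mean ± SEM.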

[4] = Cytotoxicity against human SH-SY5Y cells assessed as cell survival at 500 uM after 24 hrs by MTT assay relative to control; format: cell-based; conditions: read-out: Survival; how it was run: as §1
Rattus norvegicus [5] = experiment: In vivo neurogenic activity in Sprague-Dawley rat neural progenitor cells at 4 mg/kg, ip qd pretreated for 28 days followed by BrdU addition at 2 hrs interval for twice on day 29 measured after 24 hrs by BrdU incorporation assay relative to control; format: functional; how it was run: as §2

SMILES | viability at 24 h, 100 µM [1] | viability at 24 h, 1000 µM [2] | Activity (Rattus norvegicus [3]) | viability at 24 h, 500 µM [4] | Activity (Rattus norvegicus [5])
CC(=O)Nc1ccc(CCc2ccc3c(c2)OCO3)cc1 | 90.3% | 68.8% | inactive | 79.4% | –
COc1ccc(/C=C/c2ccc3c(c2)OCO3)cc1 | 76.1% | 62.8% | – | 69.6% | Active
CCOc1ccc(C#Cc2ccc3c(c2)OCO3)cc1 | 56.5% | 38.1% | – | 41% | inactive
COc1ccc(/C=C/c2ccc(NC(C)=O)cc2)cc1OC | 68% | 31.3% | inactive | 56.5% | –
CC(=O)Nc1cccc(C#Cc2ccc3c(c2)OCO3)c1 | 70.6% | 55.3% | inactive | 62.9% | –
CN(C)c1ccc(/C=C/c2ccc3c(c2)OCO3)cc1 | 83.3% | 52.6% | – | 51.2% | Active
COc1ccc(/C=C/c2ccc(NC(C)=O)cc2)cc1 | 70% | 40.7% | inactive | 52.2% | –
COc1ccc(OCC#Cc2ccc3c(c2)OCO3)cc1 | 44.1% | 36.3% | Active | 79.7% | –
COc1cc(/C=C/c2ccc(O)cc2)cc(OC)c1 [PTEROSTILBENE] | -0.58% | 51.4% | – | 32.7% | Active
C(=C\c1ccc2c(c1)OCO2)/c1ccncc1 | 8.43% | 3.56% | – | 4.26% | –
CC(=O)Oc1ccc(/C=C/c2ccc3c(c2)OCO3)cc1 | 84.5% | 17.8% | inactive | 21.3% | –
COc1ccc(C#Cc2ccc3c(c2)OCO3)cc1 | 75.9% | 63.8% | inactive | 69.1% | –
Cc1ccc(C#Cc2ccc(OCc3ccccc3)cc2)cc1 | 94.2% | 68% | – | 72.5% | –
CC(=O)Nc1ccc(C#Cc2ccc3c(c2)OCO3)cc1 | 63.2% | 35.2% | – | 51.3% | inactive
COc1ccccc1/C=C/c1ccc2c(c1)OCO2 | 36.1% | 23.6% | – | 33.6% | –
CN(C)c1ccc(/C=C/C(=O)c2ccc3c(c2)OCO3)cc1 | 49.8% | 23.7% | – | 40.2% | –
COc1cc(/C=C/c2ccc(O)cc2)cc(OC)c1OC | 27.5% | 21.2% | – | 25.9% | –
CC(=O)N(C)c1ccc(/C=C/c2ccc3c(c2)OCO3)cc1 | 50.4% | 5.89% | – | 15.8% | inactive
COc1cccc(/C=C/c2ccc(NC(C)=O)cc2)c1 | 44.5% | 11.9% | – | 26.1% | –
Oc1ccc(/C=C/c2cc(F)cc(F)c2)cc1 | -13.6% | -7.78% | – | -11% | –
CC(=O)Nc1ccc(/C=C/C(=O)c2ccc3c(c2)OCO3)cc1 | 6.71% | 4.69% | – | 2.78% | –
Oc1ccc(/C=C/c2cccc(OC(F)(F)F)c2)cc1 | 77.1% | 5.06% | – | 55.4% | –

SMILES | viability at 24 h, 100 µM [1] | viability at 24 h, 1000 µM [2] | Activity (Rattus norvegicus [3]) | viability at 24 h, 500 µM [4] | Activity (Rattus norvegicus [5])
COc1ccc(C#Cc2cc(C(F)(F)F)cc(C(F)(F)F)c2)cc1 | 28.6% | 18.3% | – | 20.9% | –
Cc1ccc(C#Cc2ccc3c(c2)OCO3)cc1 | 51.9% | 23.7% | – | 24.8% | –
Nc1ccc(/C=C/c2cccc(OC(F)(F)F)c2)cc1 | 51.8% | 26.9% | – | 31.9% | –
CCCCCc1ccc(C#Cc2ccc(OCc3ccccc3)cc2)cc1 | 62.6% | 49% | – | 51.3% | –
CCC(=O)Nc1ccc(/C=C/c2ccc3c(c2)OCO3)cc1 | 85.9% | 61.5% | Active | 80.6% | –
N#Cc1ccc(/C=C/c2ccc3c(c2)OCO3)cc1 | 110% | 36.1% | – | 43.7% | Active
COc1ccc(/C=C/c2ccc(NC(C)=O)c(F)c2)cc1 | 14.2% | 0.69% | – | 1.52% | –
COc1ccc(C(=O)/C=C/c2ccc3c(c2)OCO3)c(O)c1 | 90.4% | 49.3% | – | 59.9% | –
COc1cc(/C=C/c2ccc(NC(C)=O)cc2)cc(OC)c1 | 54.5% | 45.2% | – | 48.5% | Active
CCCC(=O)Nc1ccc(/C=C/c2ccc3c(c2)OCO3)cc1 | 58.8% | 33.3% | – | 40.7% | Active
Oc1ccc(/C=C/c2ccc(Cl)cc2)cc1O | 107% | 38.5% | – | 69.2% | –
COc1cc(/C=C/c2ccc3c(c2)OCO3)cc(OC)c1 | 74% | 45.7% | – | 60.9% | –
Nc1ccc(/C=C/c2ccc3c(c2)OCO3)cc1 | 47.6% | 32.2% | – | 39.1% | –
CC(=O)Oc1ccc(/C=C/c2cc(C)cc(C)c2)cc1 | 3.24% | 18.4% | – | 2.8% | –
COc1ccc(/C=C/c2cccc(OC(F)(F)F)c2)cc1 | 40.2% | 38.7% | – | 40.5% | –
O=C(Nc1ccc(/C=C/c2ccc3c(c2)OCO3)cc1)C(F)(F)F | 75.2% | 41.5% | – | 53.4% | inactive
CC(=O)Nc1ccc(/C=C/c2ccc3c(c2)OCO3)cc1F | 86.7% | 75.1% | – | 82% | Active
COc1cc(/C=C/C(=O)c2ccc3c(c2)OCO3)ccc1O | 16.3% | 26.2% | – | 25.2% | –
O=C(Nc1ccc(/C=C/c2ccc3c(c2)OCO3)cc1)c1cccs1 | 62.5% | 49.1% | – | 54.4% | Active
CCCCCOc1ccc(C#Cc2ccc3c(c2)OCO3)cc1 | 69.8% | 15.3% | – | 22.9% | –
COc1cccc(/C=C/c2ccc3c(c2)OCO3)c1 | 72.5% | 32% | – | 52.7% | –
